Measurements from publication PMC4402254 (ACS chemical biology, 2015).

Experiments:
[1] = biological target: GFP fusion protein containing the 53BP1 tudor domains (Homo sapiens, UniProt Q12888); assay: Fluorescence recovery after photobleaching; type: cell-based; details: FRAP before or after ionizing radiation (10 Gy)
53BP1 = 53BP1 (Homo sapiens, UniProt Q12888); assay: AlphaScreen Kme reader panel: 53BP1; type: binding
How it was run: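 Compound serially diluted 3-fold over 10 points in DMSO, top final 100 µM, and preincubated 30 min at RT with His-tagged reader protein–peptide mix in 20 mM Tris pH 8.0, 25 mM NaCl, 2 mM DTT, 0.05% Tween-20. Streptavidin donor/nickel-chelate acceptor bead mix (45 µg/mL) then added for 30 min, dark, RT, and AlphaScreen signal read. The same format was used across the Kme reader panel. IC50 is the mean of ≥3 values ± SD.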

U2OS cells = assay: 53BP1 and γH2AX foci formation after ionizing radiation; type: cell-based
Naive IgM+ B cells = assay: Class switch recombination; type: cell-based, mouse; details: 300 µM
[2] = CellTiter-Glo luminescent cell-viability assay; type: cell-based
Caco-2 cell = assay: Bi-directional Caco-2 cell permeability assay; type: in vitro ADME
endogenous 53BP1 = endogenous 53BP1 (Homo sapiens, UniProt Q12888); assay: Chromatin release assay in HEK293 cell lysates; type: biochemical; details: 2 hours at room temperature
How it was run: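 HEK293 cells were lysed in EBC-1 (Tris pH 7.5, 100 mM NaCl, 0.5% NP-40, 1 mM EDTA). Washed nuclei were held 30 min in EBC-2 (Tris pH 7.5, 300 mM NaCl, 5 mM CaCl2), and the insoluble chromatin was pelleted and resuspended in EBC-2. Chromatin was exposed to test compound 2 h at RT. The supernatant (soluble) and the sonicated pellet (chromatin-bound) were western blotted for 53BP1, with histone H3 as loading control.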

53BP1 D1521A mutant = 53BP1 D1521A mutant (Homo sapiens, UniProt Q12888, D1521A); assay: ITC with active site mutant; type: binding; details: Kme pocket mutant, listed as UNC2170
tudor domain of 53BP1 = tudor domain of 53BP1 (Homo sapiens, UniProt Q12888); assay: 1H-15N HSQC NMR of 53BP1 tudor domain; type: binding; details: 10-fold molar excess of ligand
[3] = biological target: 53BP1 tandem tudor domain (Homo sapiens, UniProt Q12888); assay: Isothermal titration calorimetry; type: binding; details: ITC
Sequence of 53BP1 tandem tudor domain (Q12888 1484-1603 limits assumed): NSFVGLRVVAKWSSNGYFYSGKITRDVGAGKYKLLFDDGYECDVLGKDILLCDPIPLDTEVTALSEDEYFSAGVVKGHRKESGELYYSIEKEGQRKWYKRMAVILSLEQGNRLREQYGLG

Sequence of 53BP1 (Q12888 1484-1603 limits assumed): as above
Sequence of endogenous 53BP1 (Q12888 whole entry): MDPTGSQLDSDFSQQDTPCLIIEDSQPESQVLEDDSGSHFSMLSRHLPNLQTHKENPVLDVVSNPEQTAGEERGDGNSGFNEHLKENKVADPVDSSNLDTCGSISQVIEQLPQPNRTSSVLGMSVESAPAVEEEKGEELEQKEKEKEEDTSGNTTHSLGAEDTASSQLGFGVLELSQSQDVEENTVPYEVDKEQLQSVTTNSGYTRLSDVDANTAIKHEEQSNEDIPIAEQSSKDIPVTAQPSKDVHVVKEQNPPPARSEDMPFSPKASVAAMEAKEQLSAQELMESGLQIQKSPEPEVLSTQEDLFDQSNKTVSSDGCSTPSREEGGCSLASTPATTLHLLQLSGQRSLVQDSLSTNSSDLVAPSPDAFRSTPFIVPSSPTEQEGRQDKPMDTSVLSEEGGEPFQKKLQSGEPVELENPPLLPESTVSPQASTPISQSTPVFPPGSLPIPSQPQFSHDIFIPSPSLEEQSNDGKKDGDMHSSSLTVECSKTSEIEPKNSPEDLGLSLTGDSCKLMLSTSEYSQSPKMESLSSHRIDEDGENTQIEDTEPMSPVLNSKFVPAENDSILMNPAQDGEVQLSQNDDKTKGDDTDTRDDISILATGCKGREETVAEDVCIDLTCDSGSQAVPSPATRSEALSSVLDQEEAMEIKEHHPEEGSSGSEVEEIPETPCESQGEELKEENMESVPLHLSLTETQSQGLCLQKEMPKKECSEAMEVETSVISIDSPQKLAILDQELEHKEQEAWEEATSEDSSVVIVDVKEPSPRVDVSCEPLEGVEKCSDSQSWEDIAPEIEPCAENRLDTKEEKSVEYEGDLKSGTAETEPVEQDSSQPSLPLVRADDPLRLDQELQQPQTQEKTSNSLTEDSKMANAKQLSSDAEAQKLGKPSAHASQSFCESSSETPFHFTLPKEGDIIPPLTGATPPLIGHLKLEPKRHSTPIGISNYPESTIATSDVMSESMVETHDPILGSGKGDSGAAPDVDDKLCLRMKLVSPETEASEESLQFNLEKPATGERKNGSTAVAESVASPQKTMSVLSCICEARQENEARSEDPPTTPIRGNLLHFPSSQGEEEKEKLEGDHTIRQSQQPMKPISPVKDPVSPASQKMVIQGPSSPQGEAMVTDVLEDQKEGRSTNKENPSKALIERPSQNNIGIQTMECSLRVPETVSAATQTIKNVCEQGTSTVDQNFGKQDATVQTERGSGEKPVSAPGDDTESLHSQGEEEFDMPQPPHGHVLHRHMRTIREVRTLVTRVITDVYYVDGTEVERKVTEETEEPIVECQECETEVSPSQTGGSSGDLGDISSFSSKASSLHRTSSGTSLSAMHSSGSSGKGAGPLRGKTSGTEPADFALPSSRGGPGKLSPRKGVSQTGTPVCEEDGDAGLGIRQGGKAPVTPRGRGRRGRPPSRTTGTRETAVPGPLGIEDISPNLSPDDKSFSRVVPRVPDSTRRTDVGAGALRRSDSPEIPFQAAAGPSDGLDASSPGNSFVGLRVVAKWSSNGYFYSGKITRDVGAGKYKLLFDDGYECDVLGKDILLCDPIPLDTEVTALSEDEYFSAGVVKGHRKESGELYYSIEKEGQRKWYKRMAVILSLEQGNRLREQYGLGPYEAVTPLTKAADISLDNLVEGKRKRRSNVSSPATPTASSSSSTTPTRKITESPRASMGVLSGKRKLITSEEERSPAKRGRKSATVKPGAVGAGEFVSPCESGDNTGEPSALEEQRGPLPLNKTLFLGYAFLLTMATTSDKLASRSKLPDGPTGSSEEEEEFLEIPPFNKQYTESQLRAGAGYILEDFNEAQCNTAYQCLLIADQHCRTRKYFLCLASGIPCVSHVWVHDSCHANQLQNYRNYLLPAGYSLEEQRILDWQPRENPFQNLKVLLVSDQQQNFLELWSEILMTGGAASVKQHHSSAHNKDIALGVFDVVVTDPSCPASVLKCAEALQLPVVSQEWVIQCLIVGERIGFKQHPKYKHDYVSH
Sequence of GFP fusion protein containing the 53BP1 tudor domains (Q12888 1484-1603 limits assumed): as the sequence (Q12888 1484-1603 limits assumed) above
Sequence of tudor domain of 53BP1 (Q12888 1484-1603 limits assumed): as above
Sequence of 53BP1 D1521A mutant (Q12888 1484-1603 D1521A limits assumed): as the sequence (Q12888 1484-1603 limits assumed) above, with D38A counted along it

| Kd against the 53BP1 tandem tudor domain [3] | Compound | apparent residence time of GFP-53BP1 tudor fusion protein [1] | ligand efficiency (53BP1) | lipophilic ligand efficiency (53BP1) | selectivity for 53BP1 as compared to other Kme binding proteins tested (53BP1; versus nine other Kme reader proteins, AlphaScreen) | γH2AX foci (U2OS cells; after compound treatment) | extent of endogenous 53BP1 foci formed following irradiation (U2OS cells; pretreatment 1 hour, 100 – 300 µM, 5 Gy) | cell viability of B cells undergoing CSR (Naive IgM+ B cells) | concentration at which cell toxicity begins to take effect [2] [µM] | cell permeability (Caco-2 cell) | lowest concentration at which partial release of 53BP1 was detected (endogenous 53BP1) [µM] | binding to 53BP1 D1521A mutant (53BP1 D1521A mutant) | changes in chemical shifts of 53BP1 tudor domain (tudor domain of 53BP1) |
| --- | --- | --- | --- | --- | --- | --- | --- | --- | --- | --- | --- | --- | --- |
| – | CC(C)(C)NCCCNC(=O)c1cccc(Br)c1 [Compound 1] | did not affect | 0.35 | 1.5 | at least 17 fold | no changes were observed | did not significantly decrease | reduction in cell viability | > 10000 | highly cell permeant | 10 | abrogated | Extensive changes in chemical shifts were observed |
| no measurable affinity | CN(CCCNC(=O)c1cccc(Br)c1)C(C)(C)C [Compound 4] | – | – | – | – | – | – | – | – | – | – | – | – |
